Assay results reported in ChEMBL document CHEMBL1123424, “Conformationally defined adrenergic agents. 2. Catechol imidazoline derivatives: biological effects at alpha 1 and alpha 2 adrenergic receptors” (J Med Chem, 1986).

What was measured:
Oryctolagus cuniculus = species: Oryctolagus cuniculus; test: The compound was evaluated for the alpha-1-adrenergic activity in isolated rabbit aortic tissue as E max; type: functional; conditions: Aorta
In short: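 Rabbit aorta helical strip in Krebs buffer, pH 7.4, 37 °C, 2 g initial tension, isometric contraction. […] Washout every 10-15 min for 60-90 min, then cumulative test-compound curve in the same tissue. Index = ED50 NE/ED50 CPD, calculated per experiment, then averaged.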

[1] = target: T1, Adrenergic receptor alpha-1 (Rattus norvegicus, UniProt P15823+P23944+P43140); test: The compound was evaluated for the inhibition of [3H]prazosin binding to alpha-1 adrenergic receptor from rat liver
T1 sequence (P15823 whole entry): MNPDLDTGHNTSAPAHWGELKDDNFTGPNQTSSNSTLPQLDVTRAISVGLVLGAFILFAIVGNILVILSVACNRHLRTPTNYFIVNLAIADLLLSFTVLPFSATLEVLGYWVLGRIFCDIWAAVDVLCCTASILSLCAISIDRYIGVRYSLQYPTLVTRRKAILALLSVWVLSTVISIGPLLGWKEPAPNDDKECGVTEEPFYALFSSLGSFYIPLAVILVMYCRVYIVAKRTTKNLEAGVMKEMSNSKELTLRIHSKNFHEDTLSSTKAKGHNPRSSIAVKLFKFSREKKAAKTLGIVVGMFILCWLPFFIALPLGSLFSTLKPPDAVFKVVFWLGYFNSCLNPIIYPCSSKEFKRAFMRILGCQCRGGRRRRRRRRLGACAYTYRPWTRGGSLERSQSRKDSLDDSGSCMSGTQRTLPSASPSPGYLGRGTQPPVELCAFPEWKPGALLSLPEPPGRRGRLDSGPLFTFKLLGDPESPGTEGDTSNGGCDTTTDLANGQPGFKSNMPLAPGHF
T1 sequence (P23944 whole entry): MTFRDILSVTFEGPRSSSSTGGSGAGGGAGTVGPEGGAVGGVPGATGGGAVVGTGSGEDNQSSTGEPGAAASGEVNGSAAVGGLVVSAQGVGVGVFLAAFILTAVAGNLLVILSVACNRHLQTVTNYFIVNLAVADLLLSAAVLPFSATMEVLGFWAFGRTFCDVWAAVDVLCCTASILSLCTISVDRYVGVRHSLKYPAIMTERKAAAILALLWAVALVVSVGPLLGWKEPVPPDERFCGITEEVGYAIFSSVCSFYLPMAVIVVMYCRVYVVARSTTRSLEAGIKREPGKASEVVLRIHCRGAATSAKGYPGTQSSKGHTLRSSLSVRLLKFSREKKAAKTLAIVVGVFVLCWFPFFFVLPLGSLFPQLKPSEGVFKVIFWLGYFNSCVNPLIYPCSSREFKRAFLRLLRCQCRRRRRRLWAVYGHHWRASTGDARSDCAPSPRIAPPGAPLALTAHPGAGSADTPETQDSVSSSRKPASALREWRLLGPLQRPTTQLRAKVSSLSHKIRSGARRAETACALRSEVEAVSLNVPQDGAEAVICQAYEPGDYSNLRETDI
T1 sequence (P43140 whole entry): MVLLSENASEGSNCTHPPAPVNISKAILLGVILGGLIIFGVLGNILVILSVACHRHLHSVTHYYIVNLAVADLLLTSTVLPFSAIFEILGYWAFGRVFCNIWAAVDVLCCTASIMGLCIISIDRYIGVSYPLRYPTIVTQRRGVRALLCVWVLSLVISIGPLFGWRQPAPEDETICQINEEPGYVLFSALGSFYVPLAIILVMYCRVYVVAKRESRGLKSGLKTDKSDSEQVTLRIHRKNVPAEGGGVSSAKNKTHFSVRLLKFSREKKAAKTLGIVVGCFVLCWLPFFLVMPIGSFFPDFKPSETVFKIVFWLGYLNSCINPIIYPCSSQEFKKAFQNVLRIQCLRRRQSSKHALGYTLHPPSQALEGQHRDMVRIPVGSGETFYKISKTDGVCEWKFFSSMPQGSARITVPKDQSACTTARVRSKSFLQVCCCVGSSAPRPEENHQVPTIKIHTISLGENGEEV
In short: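 Washed rat liver membranes (male Sprague-Dawley) in 50 mM Tris-HCl pH 7.7, 50-150 μg/mL protein. [3H]prazosin incubated 50 min at 25 °C, then filtration. Nonspecific binding with phentolamine 10⁻⁵ M. At least four test concentrations between 10⁻¹⁰ and 10⁻³ M, in duplicate. IC50 from logit-log plot, Ki by Cheng-Prusoff.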

[2] = target: T2, Adrenergic receptor alpha-2 (Rattus norvegicus, UniProt P22086+P19328+P22909); test: The compound was evaluated for the binding affinity towards alpha-2 adrenergic receptor from rat cortex
T2 sequence (P22086 whole entry): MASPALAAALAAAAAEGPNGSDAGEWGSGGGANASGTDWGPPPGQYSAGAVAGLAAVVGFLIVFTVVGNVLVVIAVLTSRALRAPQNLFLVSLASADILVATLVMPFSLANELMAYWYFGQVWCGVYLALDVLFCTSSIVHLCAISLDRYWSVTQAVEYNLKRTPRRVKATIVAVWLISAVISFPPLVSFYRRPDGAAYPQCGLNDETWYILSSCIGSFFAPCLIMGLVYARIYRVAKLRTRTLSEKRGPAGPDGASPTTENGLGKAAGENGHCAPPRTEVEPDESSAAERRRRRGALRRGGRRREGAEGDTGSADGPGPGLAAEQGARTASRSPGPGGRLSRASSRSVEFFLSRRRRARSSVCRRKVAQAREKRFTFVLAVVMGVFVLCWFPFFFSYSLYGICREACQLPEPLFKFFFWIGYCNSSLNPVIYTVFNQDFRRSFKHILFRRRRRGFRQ
T2 sequence (P19328 whole entry): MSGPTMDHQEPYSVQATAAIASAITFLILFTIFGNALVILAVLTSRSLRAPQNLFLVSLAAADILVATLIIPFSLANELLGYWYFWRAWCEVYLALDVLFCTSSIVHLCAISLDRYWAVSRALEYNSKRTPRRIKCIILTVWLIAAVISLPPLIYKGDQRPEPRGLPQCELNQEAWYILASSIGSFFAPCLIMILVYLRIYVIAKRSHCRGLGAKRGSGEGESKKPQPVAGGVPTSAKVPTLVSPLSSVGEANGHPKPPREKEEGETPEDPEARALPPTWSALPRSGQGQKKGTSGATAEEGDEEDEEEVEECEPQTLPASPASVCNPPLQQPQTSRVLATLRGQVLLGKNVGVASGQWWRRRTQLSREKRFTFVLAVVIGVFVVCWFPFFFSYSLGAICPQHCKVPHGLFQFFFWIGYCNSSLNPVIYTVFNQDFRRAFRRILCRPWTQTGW
T2 sequence (P22909 whole entry): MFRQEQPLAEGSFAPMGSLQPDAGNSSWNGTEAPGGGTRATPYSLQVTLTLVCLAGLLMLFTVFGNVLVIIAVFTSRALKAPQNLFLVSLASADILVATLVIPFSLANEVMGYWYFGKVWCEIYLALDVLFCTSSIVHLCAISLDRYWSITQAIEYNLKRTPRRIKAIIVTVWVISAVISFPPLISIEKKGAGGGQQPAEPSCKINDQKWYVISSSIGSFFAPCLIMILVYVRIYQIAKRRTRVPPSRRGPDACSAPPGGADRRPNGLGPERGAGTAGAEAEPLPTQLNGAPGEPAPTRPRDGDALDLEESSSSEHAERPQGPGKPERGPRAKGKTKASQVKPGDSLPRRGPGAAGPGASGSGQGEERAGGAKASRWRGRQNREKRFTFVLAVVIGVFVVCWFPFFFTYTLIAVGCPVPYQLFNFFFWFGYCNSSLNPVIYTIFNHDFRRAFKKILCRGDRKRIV
In short: (§1)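 Washed membranes of pooled male Sprague-Dawley rat cerebral cortex in 50 mM Tris-HCl pH 7.7, 50-150 μg/mL protein. [3H]rauwolscine incubated 2 h at 4 °C, then filtration. Nonspecific binding with phentolamine 10⁻⁵ M. At least four test concentrations between 10⁻¹⁰ and 10⁻³ M, in duplicate. IC50 from logit-log plot, Ki by Cheng-Prusoff.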

[3] = target: T2, Adrenergic receptor alpha-2; test: The compound was evaluated for the inhibition of [3H]rauwolscine binding to alpha-2-adrenergic receptor from rat cortex; in short: as §1
[4] = target: Adrenergic receptor alpha-2 (Homo sapiens) (UniProt P08913+P18825+P18089); test: Index is the ratio between ED50 value of Norepinephrine to test compound at alpha-2 adrenergic receptor
In short: (§2)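 Dog saphenous vein strips, gassed 95% O2/5% CO2, 37 °C, pH 7.45, 2 g preload, isometric contraction. After 15-20 min equilibration, maximal NE contraction (1 × 10⁻⁴ M) and 60 min wash. Phenoxybenzamine 1 × 10⁻⁷ M for 30 min, 60 min washout. Control cumulative NE curve, washout 45-60 min, then cumulative test-agonist curve. Index = ED50 NE/ED50 CPD per experiment, averaged.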

[5] = target: Adrenergic receptor alpha-1 (Homo sapiens) (UniProt P35348+P25100+P35368); test: Index is the ratio between ED50 value of Norepinephrine to test compound at alpha-1 adrenergic receptor
Canis familiaris [6] = species: Canis familiaris; test: The compound was evaluated for the alpha-2-adrenergic activity in PBZ-pretreated dog saphenous vein as E max; type: functional; conditions: Canis lupus familiaris; in short: as §2
Canis familiaris [7] = species: Canis familiaris; test: The compound was evaluated for the alpha-2-adrenergic activity in PBZ-pretreated dog saphenous vein as EED50 CPD; type: functional, Canis lupus familiaris; in short: as §2

Br.Oc1ccc2c(c1O)CCCC2C1=NCCN1 (stereo not given)
Emax (Oryctolagus cuniculus): 114% | IC50 [1]: 2500 nM | Ki [1]: 400 nM | Ki [2]: 6.5 nM | IC50 [3]: 7 nM | Ratio [4]: 188 | Ratio [5]: 13 | Emax (Canis familiaris [6]): 102%

Br.Oc1ccc2c(c1O)CC2C1=NCCN1 (stereo not given)
Emax (Oryctolagus cuniculus): 98% | IC50 [1]: 4400 nM | Ki [1]: 1100 nM | Ki [2]: 46 nM | IC50 [3]: 49 nM | Ratio [4]: 1.8 | Ratio [5]: 0.4 | Emax (Canis familiaris [6]): 67%

Br.Oc1ccc2c(c1O)CCCCC2C1=NCCN1 (stereo not given)
IC50 [1]: 56000 nM | Ki [1]: 13000 nM | ED50 (Canis familiaris [7]): 350 | Ki [2]: 4000 nM | IC50 [3]: 4200 nM | Ratio [4]: 0.03

Br.Oc1ccc2c(c1O)CCC2C1=NCCN1 (stereo not given)
Emax (Oryctolagus cuniculus): 124% | IC50 [1]: 1570 nM | Ki [1]: 350 nM | Ki [2]: 3.1 nM | IC50 [3]: 3.3 nM | Ratio [4]: 22 | Ratio [5]: 12 | Emax (Canis familiaris [6]): 102%
